Results reported in ChEMBL document CHEMBL4350961, “Discovery of Pyrrolo[3,2- d]pyrimidin-4-one Derivatives as a New Class of Potent and Cell-Active Inhibitors of P300/CBP-Associated Factor Bromodomain” (J Med Chem, 2019).
Calls of active or inactive are those of the source.

Legend:
[1] = molecular target: Serine/threonine-protein kinase WNK4 (Homo sapiens) (UniProt Q96J92); experiment: Inhibition of human WNK4 using myelin basic protein as substrate measured after 120 mins in presence of [gamma33P]ATP by scintillation counting method
[2] = molecular target: Serine/threonine-protein kinase Chk1 (Homo sapiens) (UniProt O14757); experiment: Inhibition of recombinant full length human CHK1 at 10 uM using KKKVSRSGLYRSPSMPENLNRPR as substrate measured after 40 mins in presence of [gamma33P]ATP by scintillation counting method
[3] = molecular target: Inhibitor of nuclear factor kappa-B kinase subunit alpha (Homo sapiens) (UniProt O15111); experiment: Inhibition of recombinant full-length human IKKalpha (959 to end residues) at 10 uM using peptide substrate measured after 40 mins in presence of [gamma33P]ATP by scintillation counting method
[4] = test system: Proto-oncogene tyrosine-protein kinase Src (Homo sapiens), P12931 [T341M]; experiment: Inhibition of recombinant full-length human Src T341M mutant at 10 uM using GGEEEEYFELVKKKK as substrate measured after 40 mins in presence of [gamma33P]ATP by scintillation counting method
[5] = molecular target: Calcium/calmodulin-dependent protein kinase type 1D (Homo sapiens) (UniProt Q8IU85); experiment: Inhibition of recombinant full-length human CaMK1delta at 10 uM using calmodulin as substrate measured after 40 mins in presence of [gamma33P]ATP by scintillation counting method
[6] = molecular target: Serine/threonine-protein kinase MAK (Homo sapiens) (UniProt P20794); experiment: Inhibition of recombinant full-length human MAK at 10 uM using RRRFRPASPLRGPPK as substrate measured after 120 mins in presence of [gamma33P]ATP by scintillation counting method
[7] = molecular target: Tyrosine-protein kinase JAK2 (Homo sapiens) (UniProt O60674); experiment: Inhibition of recombinant human JAK2 (808 to end residues) at 10 uM using KTFCGTPEYLAPEVRREPRILSEEEQEMFRDFDYIADWC as substrate measured after 40 mins in presence of [gamma33P]ATP by scintillation counting method
[8] = molecular target: Homeodomain-interacting protein kinase 1 (Homo sapiens) (UniProt Q86Z02); experiment: Inhibition of recombinant human activated HIPK1 (158 to 555 residues) at 10 uM using myelin basic protein as substrate measured after 40 mins in presence of [gamma33P]ATP by scintillation counting method
[9] = molecular target: SRSF protein kinase 1 (Homo sapiens) (UniProt Q96SB4); experiment: Inhibition of human SRPK1 (2 to end residues) using RSRSRSRSRSRSRSR as substrate measured after 40 mins in presence of [gamma33P]ATP by scintillation counting method
In short: (§1)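 Kinase panel of 422 kinases screened by Eurofins KinaseProfiler at a single test-compound concentration of 10 µM.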

[10] = molecular target: Testis-specific serine/threonine-protein kinase 1 (Homo sapiens) (UniProt Q9BXA7); experiment: Inhibition of recombinant full-length human TSSK1 at 10 uM using KKKVSRSGLYRSPSMPENLNRPR as substrate measured after 120 mins in presence of [gamma33P]ATP by scintillation counting method
[11] = test system: RAF proto-oncogene serine/threonine-protein kinase (Homo sapiens), P04049 [Y340D,Y341D]; experiment: Inhibition of recombinant human c-RAF Y340D/Y341D mutant (360 to end residues) at 10 uM using inactive MEK1 as substrate measured after 40 mins in presence of [gamma33P]ATP by scintillation counting method
[12] = molecular target: Tyrosine-protein kinase JAK1 (Homo sapiens) (UniProt P23458); experiment: Inhibition of recombinant human JAK1 (866 to end residues) at 10 uM using GEEPLYWSFPAKKK as substrate measured after 40 mins in presence of [gamma33P]ATP by scintillation counting method
Homo sapiens = organism: Homo sapiens; experiment: Inhibition of recombinant full-length human PI3K p110delta/p85alpha N253S mutant at 10 uM using phosphatidylinositol-4, 5-bisphosphate as substrate measured after 40 mins by fluorescence assay
[13] = molecular target: Mitogen-activated protein kinase kinase kinase kinase 3 (Homo sapiens) (UniProt Q8IVH8); experiment: Inhibition of recombinant human MAP4K3 (1 to 291 residues) at 10 uM using RLGRDKYKTLRQIRQ as substrate measured after 40 mins in presence of [gamma33P]ATP by scintillation counting method
[14] = molecular target: Death-associated protein kinase 2 (Homo sapiens) (UniProt Q9UIK4); experiment: Inhibition of recombinant full-length human DAPK2 at 10 uM using calmodulin as substrate measured after 40 mins in presence of [gamma33P]ATP by scintillation counting method
[15] = molecular target: Cyclin-dependent kinase 13/Cyclin-K (Homo sapiens) (UniProt Q14004+O75909); experiment: Inhibition of recombinant full length human CDK13/cyclinK at 10 uM using RSRSRSRSRSRSRSR as substrate measured after 120 mins in presence of [gamma33P]ATP by scintillation counting method; format: protein-complex assay
[16] = molecular target: Serine/threonine-protein kinase 17A (Homo sapiens) (UniProt Q9UEE5); experiment: Inhibition of recombinant full-length human DRAK1 at 10 uM using KKLNRTLSFAEPG as substrate measured after 40 mins in presence of [gamma33P]ATP by scintillation counting method
[17] = molecular target: Serine/threonine-protein kinase 25 (Homo sapiens) (UniProt O00506); experiment: Inhibition of human STK25 (1 to 308 residues) using RLGRDKYKTLRQIRQ as substrate measured after 40 mins in presence of [gamma33P]ATP by scintillation counting method; in short: as §1
[18] = molecular target: Calcium/calmodulin-dependent protein kinase type 1B (Homo sapiens) (UniProt Q6P2M8); experiment: Inhibition of recombinant full-length human CaMK1beta at 10 uM using calmodulin as substrate measured after 40 mins in presence of [gamma33P]ATP by scintillation counting method
[19] = molecular target: Misshapen-like kinase 1 (Homo sapiens) (UniProt Q8N4C8); experiment: Inhibition of recombinant human MINK (1 to 310 residues) at 10 uM using myelin basic protein as substrate measured after 40 mins in presence of [gamma33P]ATP by scintillation counting method
[20] = molecular target: Tyrosine-protein kinase JAK3 (Homo sapiens) (UniProt P52333); experiment: Inhibition of recombinant human JAK3 (781 to end residues) at 10 uM using GGEEEEYFELVKKKK as substrate measured after 40 mins in presence of [gamma33P]ATP by scintillation counting method
[21] = molecular target: Bromodomain-containing protein 9 (Homo sapiens) (UniProt Q9H8M2); experiment: Binding affinity to human partial length BRD9 (R130 to V259 residues) expressed in bacterial expression system at 1 uM by BROMOscan assay
In short: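 BROMOscan bromodomain cross-screen run by an outside service, compound at 1 µM against 32 recombinant bromodomains. Binding given as percent of control.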

[22] = molecular target: Serine/threonine-protein kinase PAK 1 (Homo sapiens) (UniProt Q13153); experiment: Inhibition of recombinant human PAK1 (150 to end residues) at 10 uM using RRRLSFAEPG as substrate measured after 40 mins in presence of [gamma33P]ATP by scintillation counting method
Chain of Serine/threonine-protein kinase PAK 1 (Homo sapiens) (Q13153 whole entry): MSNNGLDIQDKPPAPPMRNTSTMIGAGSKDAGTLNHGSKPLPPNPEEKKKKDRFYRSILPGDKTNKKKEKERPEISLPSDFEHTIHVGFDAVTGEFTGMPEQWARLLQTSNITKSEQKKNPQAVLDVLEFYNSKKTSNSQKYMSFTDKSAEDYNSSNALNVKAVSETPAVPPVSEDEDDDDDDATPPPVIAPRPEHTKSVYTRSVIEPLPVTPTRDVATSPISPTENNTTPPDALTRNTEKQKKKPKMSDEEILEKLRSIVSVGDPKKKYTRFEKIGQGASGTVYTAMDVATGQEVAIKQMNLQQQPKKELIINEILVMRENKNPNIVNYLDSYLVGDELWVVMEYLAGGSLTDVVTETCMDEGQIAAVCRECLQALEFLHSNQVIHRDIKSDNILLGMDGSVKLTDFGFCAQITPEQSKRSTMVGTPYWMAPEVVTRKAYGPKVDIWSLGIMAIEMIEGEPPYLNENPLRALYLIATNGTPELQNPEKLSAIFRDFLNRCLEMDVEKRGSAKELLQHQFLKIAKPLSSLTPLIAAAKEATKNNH

Chain of Serine/threonine-protein kinase WNK4 (Homo sapiens) (Q96J92 whole entry): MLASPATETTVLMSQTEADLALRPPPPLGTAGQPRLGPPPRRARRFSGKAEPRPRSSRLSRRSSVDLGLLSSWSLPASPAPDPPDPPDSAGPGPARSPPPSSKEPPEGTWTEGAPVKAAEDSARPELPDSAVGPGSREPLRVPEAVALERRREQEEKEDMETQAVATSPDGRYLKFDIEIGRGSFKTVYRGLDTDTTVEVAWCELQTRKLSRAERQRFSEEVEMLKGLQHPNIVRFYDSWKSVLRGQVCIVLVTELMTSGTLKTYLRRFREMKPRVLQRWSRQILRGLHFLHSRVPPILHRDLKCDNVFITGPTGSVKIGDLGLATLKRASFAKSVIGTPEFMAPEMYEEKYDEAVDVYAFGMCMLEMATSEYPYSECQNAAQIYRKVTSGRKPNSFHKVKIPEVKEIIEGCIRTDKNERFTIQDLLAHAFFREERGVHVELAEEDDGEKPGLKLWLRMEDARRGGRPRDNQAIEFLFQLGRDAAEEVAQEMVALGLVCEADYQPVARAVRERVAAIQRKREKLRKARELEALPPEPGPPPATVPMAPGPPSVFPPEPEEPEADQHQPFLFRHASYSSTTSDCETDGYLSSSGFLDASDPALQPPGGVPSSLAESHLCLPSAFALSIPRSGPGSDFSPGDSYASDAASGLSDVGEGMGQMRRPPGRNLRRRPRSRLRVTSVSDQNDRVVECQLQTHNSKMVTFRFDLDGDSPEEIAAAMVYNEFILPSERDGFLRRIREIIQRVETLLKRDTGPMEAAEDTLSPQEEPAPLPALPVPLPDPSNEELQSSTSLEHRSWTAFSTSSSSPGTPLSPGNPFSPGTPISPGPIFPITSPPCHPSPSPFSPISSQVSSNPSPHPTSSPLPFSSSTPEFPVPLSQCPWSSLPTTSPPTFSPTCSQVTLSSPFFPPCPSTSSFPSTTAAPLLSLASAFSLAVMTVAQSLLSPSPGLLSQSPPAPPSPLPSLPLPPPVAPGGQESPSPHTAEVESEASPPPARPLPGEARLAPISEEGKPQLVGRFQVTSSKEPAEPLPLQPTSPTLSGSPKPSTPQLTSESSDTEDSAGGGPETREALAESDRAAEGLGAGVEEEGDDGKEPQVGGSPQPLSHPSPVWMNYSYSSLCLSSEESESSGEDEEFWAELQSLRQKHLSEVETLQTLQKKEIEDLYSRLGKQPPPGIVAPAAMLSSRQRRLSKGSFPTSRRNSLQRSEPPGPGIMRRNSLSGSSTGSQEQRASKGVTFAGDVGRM
Chain of Misshapen-like kinase 1 (Homo sapiens) (Q8N4C8 whole entry, looked up, the tested form may be a part): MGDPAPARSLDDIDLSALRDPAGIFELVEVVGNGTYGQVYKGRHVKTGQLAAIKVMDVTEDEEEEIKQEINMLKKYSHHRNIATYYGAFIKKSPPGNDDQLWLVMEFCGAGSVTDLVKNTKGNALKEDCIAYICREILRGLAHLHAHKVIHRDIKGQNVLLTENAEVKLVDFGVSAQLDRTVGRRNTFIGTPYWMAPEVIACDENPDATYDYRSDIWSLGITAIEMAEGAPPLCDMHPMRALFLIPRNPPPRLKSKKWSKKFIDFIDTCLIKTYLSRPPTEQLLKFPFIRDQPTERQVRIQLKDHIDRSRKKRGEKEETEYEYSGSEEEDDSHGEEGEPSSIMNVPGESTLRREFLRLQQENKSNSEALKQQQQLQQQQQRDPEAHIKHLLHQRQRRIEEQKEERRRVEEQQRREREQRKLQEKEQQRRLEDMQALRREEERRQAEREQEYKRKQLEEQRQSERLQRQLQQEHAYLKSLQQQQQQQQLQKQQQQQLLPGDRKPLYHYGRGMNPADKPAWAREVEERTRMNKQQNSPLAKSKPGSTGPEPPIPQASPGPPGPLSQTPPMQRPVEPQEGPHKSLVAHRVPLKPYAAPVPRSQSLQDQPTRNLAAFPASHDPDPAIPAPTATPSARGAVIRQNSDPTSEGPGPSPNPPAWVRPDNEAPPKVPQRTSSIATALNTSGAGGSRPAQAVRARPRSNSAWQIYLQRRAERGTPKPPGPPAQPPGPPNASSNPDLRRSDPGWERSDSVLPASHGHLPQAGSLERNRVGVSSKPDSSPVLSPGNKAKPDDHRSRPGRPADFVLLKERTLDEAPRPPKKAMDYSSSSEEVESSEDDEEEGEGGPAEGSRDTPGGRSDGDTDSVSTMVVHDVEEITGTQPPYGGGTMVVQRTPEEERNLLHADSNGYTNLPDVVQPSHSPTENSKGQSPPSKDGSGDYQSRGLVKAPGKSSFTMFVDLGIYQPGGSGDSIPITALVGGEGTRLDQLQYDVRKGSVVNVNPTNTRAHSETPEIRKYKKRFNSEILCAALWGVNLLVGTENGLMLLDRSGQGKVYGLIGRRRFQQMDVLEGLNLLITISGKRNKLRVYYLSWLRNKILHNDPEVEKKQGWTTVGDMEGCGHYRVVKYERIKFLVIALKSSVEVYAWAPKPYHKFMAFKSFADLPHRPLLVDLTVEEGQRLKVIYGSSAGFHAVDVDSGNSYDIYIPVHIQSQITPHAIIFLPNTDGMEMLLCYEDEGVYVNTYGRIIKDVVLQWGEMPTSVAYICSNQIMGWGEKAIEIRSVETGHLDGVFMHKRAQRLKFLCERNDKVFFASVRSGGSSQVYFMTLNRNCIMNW
Chain of Tyrosine-protein kinase JAK1 (Homo sapiens) (P23458 whole entry): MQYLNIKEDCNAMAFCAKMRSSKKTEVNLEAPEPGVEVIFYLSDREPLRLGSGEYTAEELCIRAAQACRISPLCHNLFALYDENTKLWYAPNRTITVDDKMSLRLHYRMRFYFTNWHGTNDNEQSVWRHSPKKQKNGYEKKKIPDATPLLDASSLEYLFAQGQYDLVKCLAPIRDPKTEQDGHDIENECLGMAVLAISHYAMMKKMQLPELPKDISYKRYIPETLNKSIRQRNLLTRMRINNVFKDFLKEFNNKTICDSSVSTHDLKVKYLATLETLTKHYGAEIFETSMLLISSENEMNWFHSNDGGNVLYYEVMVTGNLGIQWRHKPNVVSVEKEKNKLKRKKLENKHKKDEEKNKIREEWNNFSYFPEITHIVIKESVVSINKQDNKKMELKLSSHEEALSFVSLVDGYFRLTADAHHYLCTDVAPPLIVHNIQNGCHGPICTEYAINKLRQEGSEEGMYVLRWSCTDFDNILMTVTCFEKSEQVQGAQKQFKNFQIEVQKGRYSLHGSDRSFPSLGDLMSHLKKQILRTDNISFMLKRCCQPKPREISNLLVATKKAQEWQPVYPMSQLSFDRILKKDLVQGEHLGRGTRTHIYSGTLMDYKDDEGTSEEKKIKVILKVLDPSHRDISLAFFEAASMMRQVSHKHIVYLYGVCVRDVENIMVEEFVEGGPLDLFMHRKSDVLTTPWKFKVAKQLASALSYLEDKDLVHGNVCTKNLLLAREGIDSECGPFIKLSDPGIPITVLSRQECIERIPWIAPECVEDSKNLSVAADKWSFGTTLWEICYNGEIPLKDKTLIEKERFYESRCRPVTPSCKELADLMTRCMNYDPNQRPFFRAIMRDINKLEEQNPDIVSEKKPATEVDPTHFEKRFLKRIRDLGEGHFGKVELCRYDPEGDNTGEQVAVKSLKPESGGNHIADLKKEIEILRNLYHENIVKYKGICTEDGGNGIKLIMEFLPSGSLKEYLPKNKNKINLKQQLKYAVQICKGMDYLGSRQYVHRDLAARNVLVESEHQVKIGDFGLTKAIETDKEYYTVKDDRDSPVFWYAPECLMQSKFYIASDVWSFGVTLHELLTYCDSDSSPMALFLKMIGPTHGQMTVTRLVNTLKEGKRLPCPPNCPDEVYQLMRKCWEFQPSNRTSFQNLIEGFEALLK
Chain of Bromodomain-containing protein 9 (Homo sapiens) (Q9H8M2 whole entry, the tested form may be a part): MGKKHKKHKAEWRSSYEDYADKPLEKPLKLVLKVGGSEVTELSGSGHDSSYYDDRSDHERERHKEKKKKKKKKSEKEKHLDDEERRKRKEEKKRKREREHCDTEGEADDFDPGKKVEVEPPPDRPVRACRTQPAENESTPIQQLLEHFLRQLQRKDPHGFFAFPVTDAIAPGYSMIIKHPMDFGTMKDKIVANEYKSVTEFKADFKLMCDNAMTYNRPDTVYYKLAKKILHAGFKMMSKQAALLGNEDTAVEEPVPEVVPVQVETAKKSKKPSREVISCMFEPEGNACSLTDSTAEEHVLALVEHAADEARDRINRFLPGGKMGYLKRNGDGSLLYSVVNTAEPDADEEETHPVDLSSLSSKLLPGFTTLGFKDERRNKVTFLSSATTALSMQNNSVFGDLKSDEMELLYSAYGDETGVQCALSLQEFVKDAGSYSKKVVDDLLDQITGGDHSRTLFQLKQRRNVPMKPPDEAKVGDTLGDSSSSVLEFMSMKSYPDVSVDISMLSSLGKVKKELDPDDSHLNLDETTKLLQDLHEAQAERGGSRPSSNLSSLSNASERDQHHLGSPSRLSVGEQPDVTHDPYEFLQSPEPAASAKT

CN1C[C@H](Nc2nc3cc[nH]c3c(=O)n2C)C[C@H](c2ccc3c(c2)OCCO3)C1
inactive: inhibition [1] | inhibition [2] | inhibition [3] | inhibition [4] | inhibition [5] | inhibition [6] | inhibition [7] | inhibition [8] | inhibition [9] | inhibition [10] | inhibition [11] | inhibition [12] | inhibition (Homo sapiens) | inhibition [13] | inhibition [14] | inhibition [15] | inhibition [16] | inhibition [17] | inhibition [18] | inhibition [19] | inhibition [20] | Activity [21] | inhibition [22]
